Data reported in ChEMBL document CHEMBL3112507 (Bioorg Med Chem, 2014).
pIC50, pKi: −log10 of the molar value. Active and inactive are the calls of the source. No cut-off for these calls is given here.

Legend:
[1] = molecular target: T1, Prostaglandin G/H synthase 2 (Homo sapiens) (UniProt P35354); assay: Inhibition of COX2 (unknown origin) by EIA
T1 sequence (whole entry): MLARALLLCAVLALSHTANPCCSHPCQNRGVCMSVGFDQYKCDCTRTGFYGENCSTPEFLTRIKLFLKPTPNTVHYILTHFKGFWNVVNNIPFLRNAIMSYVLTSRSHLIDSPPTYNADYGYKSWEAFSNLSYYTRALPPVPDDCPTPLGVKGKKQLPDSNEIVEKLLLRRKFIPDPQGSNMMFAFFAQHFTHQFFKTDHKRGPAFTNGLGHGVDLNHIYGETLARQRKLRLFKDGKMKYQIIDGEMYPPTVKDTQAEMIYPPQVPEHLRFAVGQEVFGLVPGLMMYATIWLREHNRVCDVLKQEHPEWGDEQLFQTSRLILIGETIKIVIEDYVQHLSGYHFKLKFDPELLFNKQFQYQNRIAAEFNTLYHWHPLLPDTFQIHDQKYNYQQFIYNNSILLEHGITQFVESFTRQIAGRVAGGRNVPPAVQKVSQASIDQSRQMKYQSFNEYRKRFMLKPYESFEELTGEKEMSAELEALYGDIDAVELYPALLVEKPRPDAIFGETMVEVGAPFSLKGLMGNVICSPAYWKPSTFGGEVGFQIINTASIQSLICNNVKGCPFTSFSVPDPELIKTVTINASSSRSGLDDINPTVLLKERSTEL

[2] = molecular target: T2, Polyunsaturated fatty acid 5-lipoxygenase (Homo sapiens) (UniProt P09917); assay: Inhibition of 5-LOX (unknown origin) using arachidonic acid as substrate at 1 uM after 5 mins by EIA
T2 sequence (whole entry): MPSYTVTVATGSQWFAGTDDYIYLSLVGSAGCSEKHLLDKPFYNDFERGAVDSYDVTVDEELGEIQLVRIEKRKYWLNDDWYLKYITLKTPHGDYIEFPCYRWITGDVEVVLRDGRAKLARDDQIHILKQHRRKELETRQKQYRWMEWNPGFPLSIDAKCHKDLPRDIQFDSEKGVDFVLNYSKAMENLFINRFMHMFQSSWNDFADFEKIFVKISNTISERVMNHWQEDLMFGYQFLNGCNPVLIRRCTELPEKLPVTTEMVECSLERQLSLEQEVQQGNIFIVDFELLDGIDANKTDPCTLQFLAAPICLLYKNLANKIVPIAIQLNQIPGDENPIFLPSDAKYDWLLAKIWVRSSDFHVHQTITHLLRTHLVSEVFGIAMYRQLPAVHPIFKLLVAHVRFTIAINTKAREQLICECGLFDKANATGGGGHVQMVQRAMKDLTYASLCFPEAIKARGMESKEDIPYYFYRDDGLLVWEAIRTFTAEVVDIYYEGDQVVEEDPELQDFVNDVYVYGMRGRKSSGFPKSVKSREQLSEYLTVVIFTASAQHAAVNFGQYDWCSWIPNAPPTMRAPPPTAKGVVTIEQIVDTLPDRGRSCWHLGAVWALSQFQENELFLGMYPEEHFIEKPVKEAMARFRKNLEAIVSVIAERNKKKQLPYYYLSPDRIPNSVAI
Outline: (§1)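 Test compounds dissolved in DMSO at 0.01, 0.1, 1, 10 and 100 µM. Each was added to 5-LOX enzyme in assay buffer, and the reaction was started with arachidonic acid substrate. Plates were shaken 5 min, chromogen was added, shaken 5 min more, then read at 490 nm. Blanks were buffer plus AA; positive controls were enzyme plus AA. Run in duplicate, means with deviation <5% used. Percent inhibition was calculated from lipoxygenase activity; IC50 derived from the concentration series.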

[3] = molecular target: Phospholipase A2 (Homo sapiens) (UniProt P04054); assay: Inhibition of PLA2 (unknown origin) by Ellman's method
Chain of Phospholipase A2 (Homo sapiens) (P04054 23-148 limits assumed): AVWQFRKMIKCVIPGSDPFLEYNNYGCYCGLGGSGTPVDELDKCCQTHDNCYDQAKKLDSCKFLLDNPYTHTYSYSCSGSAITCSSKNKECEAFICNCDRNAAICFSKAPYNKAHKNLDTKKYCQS

[4] = molecular target: T3, Polyunsaturated fatty acid 5-lipoxygenase (Homo sapiens, UniProt P09917); assay: Inhibition of 5-LOX (unknown origin) using arachidonic acid as substrate after 5 mins by EIA; outline: as §1
T3 sequence (P09917 whole entry): T2 sequence (whole entry)

[5] = molecular target: T2, Polyunsaturated fatty acid 5-lipoxygenase (Homo sapiens); assay: Inhibition of 5-LOX (unknown origin) using arachidonic acid as substrate at 0.01 uM after 5 mins by EIA; outline: as §1
[6] = molecular target: T2, Polyunsaturated fatty acid 5-lipoxygenase (Homo sapiens); assay: Inhibition of 5-LOX (unknown origin) using arachidonic acid as substrate at 0.1 uM after 5 mins by EIA; outline: as §1
[7] = molecular target: Prostaglandin G/H synthase 1 (Homo sapiens) (UniProt P23219); assay: Inhibition of COX1 (unknown origin) by EIA
Chain of Prostaglandin G/H synthase 1 (Homo sapiens) (P23219 whole entry): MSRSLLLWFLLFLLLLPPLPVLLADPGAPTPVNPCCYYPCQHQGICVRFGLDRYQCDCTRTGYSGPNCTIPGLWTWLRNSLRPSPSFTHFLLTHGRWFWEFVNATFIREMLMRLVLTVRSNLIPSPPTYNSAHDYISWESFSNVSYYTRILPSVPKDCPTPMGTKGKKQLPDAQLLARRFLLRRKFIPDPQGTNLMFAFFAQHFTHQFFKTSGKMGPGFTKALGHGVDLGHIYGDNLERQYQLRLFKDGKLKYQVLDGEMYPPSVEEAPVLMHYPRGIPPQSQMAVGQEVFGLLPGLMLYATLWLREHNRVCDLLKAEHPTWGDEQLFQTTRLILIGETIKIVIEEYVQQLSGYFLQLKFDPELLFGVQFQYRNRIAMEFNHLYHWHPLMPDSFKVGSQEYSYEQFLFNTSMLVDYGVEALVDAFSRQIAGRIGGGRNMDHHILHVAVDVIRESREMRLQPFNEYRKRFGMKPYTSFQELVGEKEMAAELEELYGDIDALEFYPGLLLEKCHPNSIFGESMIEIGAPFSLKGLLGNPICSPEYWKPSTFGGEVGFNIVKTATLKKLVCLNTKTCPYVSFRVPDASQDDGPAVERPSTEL

[8] = molecular target: T3, Polyunsaturated fatty acid 5-lipoxygenase; assay: Inhibition of 5-LOX (unknown origin) using arachidonic acid as substrate after 5 mins by EIA in presence of pig liver esterase
Outline: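 Same 5-LOX colorimetric immunoassay kit procedure (compounds at 0.01–100 µM in DMSO, AA substrate, chromogen, 490 nm, duplicates). Ester compounds were first treated with pig liver esterase, extracted per a reported procedure, before addition to the 5-LOX enzyme.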

[9] = molecular target: T2, Polyunsaturated fatty acid 5-lipoxygenase (Homo sapiens); assay: (§2) Inhibition of 5-LOX (unknown origin) by UV-Vis spectrophotometry
Outline: (§3)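 UV–visible spectral titration of the compounds with 5-LOX. Association constant Ka was obtained from 1/(Af−Aobs) = 1/(Af−Afc) + 1/(Ka[Af−Afc][L]). Ki was calculated as IC50/(1+[L]/Kd) using IC50 values from the enzyme immunoassay.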

[10] = molecular target: T3, Polyunsaturated fatty acid 5-lipoxygenase; assay: as §2; outline: as §3
[11] = molecular target: T2, Polyunsaturated fatty acid 5-lipoxygenase (Homo sapiens); assay: Inhibition of 5-LOX (unknown origin) using arachidonic acid as substrate at 10 uM after 5 mins by EIA; outline: as §1
[12] = Octanol-water partition coefficient, log P of the compound; type: physicochemical
[13] = molecular target: T2, Polyunsaturated fatty acid 5-lipoxygenase (Homo sapiens); assay: Inhibition of 5-LOX (unknown origin) using arachidonic acid as substrate at 100 uM after 5 mins by EIA; outline: as §1
HeLa = assay: Cytotoxicity against human HeLa cells assessed as cell viability at […] after 15 to 45 hrs by MTT assay; type: cell-based

## COC(=O)CC[C@@H](NC(=O)C(=O)c1cn(S(=O)(=O)c2ccc(C)cc2)c2ccccc12)C(=O)OC
[1]
  inhibition: inactive
[2]
  inhibition: 51.8%
[3]
  inhibition: inactive
[4]
  pIC50: 6.05
[5]
  inhibition: 18.5%
[6]
  inhibition: 35.2%
[7]
  inhibition: inactive
[8]
  pIC50: 6.89
[9]
  Ka: 1.06 ×10⁵ /M
[10]
  pKi: 6.09
[11]
  inhibition: 60.3%
[12]
  logP: 2.12
[13]
  inhibition: 65%

## COC(=O)[C@@H](Cc1cnc[nH]1)NC(=O)C(=O)c1c[nH]c2ccccc12
[1]
  inhibition: inactive
[2]
  inhibition: 40.8%
[3]
  inhibition: inactive
[5]
  inhibition: 30%
[6]
  inhibition: 37.7%
[7]
  inhibition: inactive
[11]
  inhibition: 45.5%
[13]
  inhibition: 65%

## COC(=O)[C@H]1CCCN1C(=O)C(=O)c1cn(S(=O)(=O)c2ccc(C)cc2)c2ccccc12
[1]
  inhibition: inactive
[2]
  inhibition: 54.5%
[3]
  inhibition: inactive
[4]
  pIC50: 6.48
[5]
  inhibition: 38.5%
[6]
  inhibition: 48.7%
[7]
  inhibition: inactive
[8]
  pIC50: 6.12
[9]
  Ka: 1.2 ×10⁵ /M
[10]
  pKi: 6.49
[11]
  inhibition: 69.3%
[12]
  logP: 2.19
[13]
  inhibition: 72%

## COC(=O)[C@@H](Cc1c[nH]c2ccccc12)NC(=O)C(=O)c1c[nH]c2ccccc12
[1]
  inhibition: inactive
[2]
  inhibition: 43.4%
[3]
  inhibition: inactive
[5]
  inhibition: 35%
[6]
  inhibition: 41.1%
[7]
  inhibition: inactive
[11]
  inhibition: 49.8%
[13]
  inhibition: 65%

## Cc1ccc(S(=O)(=O)n2cc(C(=O)C(=O)NCC(=O)O)c3ccccc32)cc1
[1]
  inhibition: inactive
[2]
  inhibition: 78.4%
HeLa
  Activity: Non-toxic
[3]
  inhibition: inactive
[4]
  pIC50: 8.07
[5]
  inhibition: 57.4%
[6]
  inhibition: 63.5%
[7]
  inhibition: inactive
[9]
  Ka: 2.07 ×10⁶ /M
[10]
  pKi: 8.08
[11]
  inhibition: 91.2%
[13]
  inhibition: 97.5%

## Cc1ccc(S(=O)(=O)n2cc(C(=O)C(=O)N[C@H](Cc3c[nH]c4ccccc34)C(=O)O)c3ccccc32)cc1
[1]
  inhibition: inactive
[2]
  inhibition: 67.3%
[3]
  inhibition: inactive
[4]
  pIC50: 8.00
[5]
  inhibition: 51%
[6]
  inhibition: 56.5%
[7]
  inhibition: inactive
[9]
  Ka: 3.6 ×10⁵ /M
[10]
  pKi: 8.00
[11]
  inhibition: 81.5%
[13]
  inhibition: 85%

## COC(=O)CC[C@@H](NC(=O)C(=O)c1c[nH]c2ccccc12)C(=O)OC
[1]
  inhibition: inactive
[2]
  inhibition: 44.8%
[3]
  inhibition: inactive
[4]
  pIC50: 5.08
[5]
  inhibition: 36%
[6]
  inhibition: 40%
[7]
  inhibition: inactive
[11]
  inhibition: 51.2%
[13]
  inhibition: 55%

## COC(=O)[C@@H](Cc1cnc[nH]1)NC(=O)C(=O)c1cn(S(=O)(=O)c2ccc(C)cc2)c2ccccc12
[1]
  inhibition: inactive
[2]
  inhibition: 45.3%
[3]
  inhibition: inactive
[4]
  pIC50: 5.36
[5]
  inhibition: 30%
[6]
  inhibition: 40.5%
[7]
  inhibition: inactive
[8]
  pIC50: 5.53
[9]
  Ka: 1.01 ×10⁴ /M
[10]
  pKi: 5.38
[11]
  inhibition: 58.2%
[12]
  logP: 1.98
[13]
  inhibition: 63.8%
